Reference: ChEMBL document CHEMBL1134070, “Ring-Constrained (N)-methanocarba nucleosides as adenosine receptor agonists: independent 5'-uronamide and 2'-deoxy modifications” (Bioorg Med Chem Lett, 2001)
Values belong to the molecule of their own block, whether it stands above or below them.

Experiments:
Adenosine receptor A3 [1] = biological target: T1, Adenosine receptor A3 (Homo sapiens, UniProt P0DMS8); test: Ability to displace specific radioligand [125I]AB-MECA binding at human Adenosine A3 receptor expressed in CHO cells; assay type: cell-based
T1 sequence (P0DMS8 whole entry): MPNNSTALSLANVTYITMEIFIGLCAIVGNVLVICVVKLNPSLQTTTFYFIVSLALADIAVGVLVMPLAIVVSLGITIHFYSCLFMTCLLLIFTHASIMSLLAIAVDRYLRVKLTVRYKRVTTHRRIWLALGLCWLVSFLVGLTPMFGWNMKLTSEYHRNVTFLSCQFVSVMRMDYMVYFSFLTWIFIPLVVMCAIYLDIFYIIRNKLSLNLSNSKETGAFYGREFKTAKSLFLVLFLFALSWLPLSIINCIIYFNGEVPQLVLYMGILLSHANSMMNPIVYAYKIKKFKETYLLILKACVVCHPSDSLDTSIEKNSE

Adenosine receptor A1 [2] = biological target: T2, Adenosine receptor A1 (Rattus norvegicus, UniProt P25099); test: Ability to displace specific radioligand [3H]R-PIA binding at Adenosine A1 receptor in rat brain membrane; assay type: cell membranes
T2 sequence (P25099 whole entry): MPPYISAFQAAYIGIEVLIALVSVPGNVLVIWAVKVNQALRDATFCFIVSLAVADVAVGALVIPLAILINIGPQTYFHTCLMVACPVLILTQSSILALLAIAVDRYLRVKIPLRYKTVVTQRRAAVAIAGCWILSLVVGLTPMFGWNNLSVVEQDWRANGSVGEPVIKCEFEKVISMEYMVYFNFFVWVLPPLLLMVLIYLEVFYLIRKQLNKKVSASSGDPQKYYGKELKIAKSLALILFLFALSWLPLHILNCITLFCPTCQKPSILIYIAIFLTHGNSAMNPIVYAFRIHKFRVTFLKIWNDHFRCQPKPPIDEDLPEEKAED
Outline: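 Rat brain membranes; competition against specific [3H]R-PIA binding at A1 receptors.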

[3] = biological target: Adenosine receptor A2a (Rattus norvegicus) (UniProt P30543); test: Displacement of [3H]-CGS- 21680 from A2A receptors (rA2A) in rat striatal membranes at 10 uM; assay type: cell membranes; conditions: Membrane
Chain of Adenosine receptor A2a (Rattus norvegicus) (P30543 whole entry): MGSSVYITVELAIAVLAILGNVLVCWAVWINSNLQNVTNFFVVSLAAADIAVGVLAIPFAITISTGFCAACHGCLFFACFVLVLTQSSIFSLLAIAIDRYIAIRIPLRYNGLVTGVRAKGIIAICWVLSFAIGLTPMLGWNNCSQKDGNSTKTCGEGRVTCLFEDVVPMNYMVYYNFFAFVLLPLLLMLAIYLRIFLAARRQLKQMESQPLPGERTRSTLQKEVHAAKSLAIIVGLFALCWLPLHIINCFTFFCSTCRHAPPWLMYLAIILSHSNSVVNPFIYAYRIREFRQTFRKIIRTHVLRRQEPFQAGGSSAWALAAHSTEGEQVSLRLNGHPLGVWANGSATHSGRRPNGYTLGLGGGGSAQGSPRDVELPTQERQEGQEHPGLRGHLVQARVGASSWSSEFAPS
Outline: (§1)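 Rat striatal membranes; percent displacement of specific [3H]CGS 21680 binding at A2A receptors measured at a single 10 μM test concentration.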

Adenosine receptor A3 [4] = biological target: T1, Adenosine receptor A3; test: Agonist efficacy as effective concentration to stimulate binding of [35S]GTP-gamma-S, by activation of human A3AR receptor; assay type: functional
Adenosine receptor A2a [5] = biological target: T3, Adenosine receptor A2a (Rattus norvegicus, UniProt P30543); test: Ability to displace specific radioligand [3H]-CGS- 21680 binding at A2A receptors (rA2A) in rat brain membrane; assay type: cell membranes
T3 sequence (P30543 whole entry): as above
Outline: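 Rat striatal membranes; competition against specific [3H]CGS 21680 binding at A2A receptors.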

[6] = biological target: T4, Adenosine receptor A1 (Homo sapiens) (UniProt P30542); test: Efficacy to stimulate binding of [35S]GTP-gamma-S, at human Adenosine A1 receptor; assay type: functional
T4 sequence (whole entry): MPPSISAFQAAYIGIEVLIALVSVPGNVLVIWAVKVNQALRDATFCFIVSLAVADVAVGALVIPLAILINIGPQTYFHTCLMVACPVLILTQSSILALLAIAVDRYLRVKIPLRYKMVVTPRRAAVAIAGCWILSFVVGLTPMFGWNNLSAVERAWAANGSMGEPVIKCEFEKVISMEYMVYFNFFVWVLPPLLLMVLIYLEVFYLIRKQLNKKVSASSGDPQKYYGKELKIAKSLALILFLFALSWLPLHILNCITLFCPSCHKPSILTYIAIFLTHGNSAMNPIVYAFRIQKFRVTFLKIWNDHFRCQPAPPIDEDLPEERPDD
Outline: (§2)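 Functional agonist assay: stimulation of [35S]GTP-γ-S binding following activation of the human A1 receptor. EC50 and percent efficacy reported as mean±value.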

Adenosine receptor A1 [7] = biological target: T5, Adenosine receptor A1 (Homo sapiens, UniProt P30542); test: Agonist efficacy as effective concentration to stimulate binding of [35S]GTP-gamma-S, at human A1 adenosine receptor; assay type: functional
T5 sequence (P30542 whole entry): T4 sequence (whole entry)
Outline: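 Functional agonist assay measuring agonist-stimulated [35S]GTP-γ-S binding through activation of the human A1AR. Potency was reported as EC50 together with percent efficacy, each as mean ± error.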

[8] = biological target: Adenosine receptor A2a (Rattus norvegicus) (UniProt P30543); test: Displacement of [3H]-CGS- 21680 from A2A receptors (rA2A) in rat striatal membranes at 100 uM; assay type: cell membranes; conditions: Membrane
Outline: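 Rat striatal membranes; percent displacement of specific [3H]CGS 21680 binding at A2A receptors measured at a single 100 μM test concentration.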

Adenosine receptor A1 [9] = biological target: T5, Adenosine receptor A1; test: Agonist efficacy as effective concentration to stimulate binding of [35S]GTP-gamma-S, at human Adenosine A1 receptor; assay type: functional; outline: as §2
Adenosine receptor A2a [10] = biological target: T3, Adenosine receptor A2a; test: Displacement of [3H]-CGS- 21680 from Adenosine A2A receptor in rat brain membrane; assay type: cell membranes
[11] = biological target: Adenosine receptor A2a (Rattus norvegicus) (UniProt P30543); test: Displacement of [3H]-CGS- 21680 from Adenosine A2A receptor in rat striatal membranes at 10 uM; assay type: cell membranes; conditions: Membrane; outline: as §1

Compound: CNC(=O)[C@@]12C[C@@H]1[C@@H](n1cnc3c(NC)nc(Cl)nc31)[C@H](O)[C@@H]2O
Ki (Adenosine receptor A3 [1]): 6.19 nM
Ki (Adenosine receptor A1 [2]): 805 nM
Displacement [3]: < 10%
EC50 (Adenosine receptor A3 [4]): 25.5 nM

Compound: CNC(=O)[C@@]12C[C@@H]1[C@@H](n1cnc3c(NCc4cccc(I)c4)ncnc31)[C@H](O)[C@@H]2O
Ki (Adenosine receptor A3 [1]): 2.39 nM
Ki (Adenosine receptor A1 [2]): 52.7 nM
Ki (Adenosine receptor A2a [5]): 548 nM
EC50 (Adenosine receptor A3 [4]): 6.8 nM

Compound: CNC(=O)[C@@]12C[C@@H]1[C@@H](n1cnc3c(NCc4cccc(I)c4)nc(Cl)nc31)[C@H](O)[C@@H]2O
Ki (Adenosine receptor A1 [2]): 83.9 nM
Ki (Adenosine receptor A2a [5]): 1660 nM

Compound: CCNC(=O)[C@@]12C[C@@H]1[C@@H](n1cnc3c(N)ncnc31)[C@H](O)[C@@H]2O
Ki (Adenosine receptor A2a [10]): 100 nM

Now from value to molecule:

Ki (Adenosine receptor A3 [1]): 84.7 nM
Ki (Adenosine receptor A1 [2]): 273 nM
Compound: Nc1nc(Cl)nc2c1ncn2[C@H]1[C@H](O)[C@H](O)[C@]2(CO)C[C@H]12

Ki (Adenosine receptor A3 [1]): 2880 nM
Ki (Adenosine receptor A1 [2]): 5110 nM
Efficacy [6]: 30%
EC50 (Adenosine receptor A1 [7]): 2890 nM
Displacement [8]: 15%
Compound: OC[C@@]12C[C@@H]1[C@@H](n1cnc3c(NC4CCCC4)ncnc31)C[C@@H]2O

Efficacy [6]: 40%
Displacement [8]: 45%
EC50 (Adenosine receptor A1 [9]): 2280 nM
Compound: OC[C@@]12C[C@@H]1[C@@H](n1cnc3c(NC4CCCC4)nc(Cl)nc31)C[C@@H]2O

Ki (Adenosine receptor A3 [1]): 22.5 nM
Ki (Adenosine receptor A1 [2]): 884 nM
Displacement [11]: < 10%
Compound: CNc1nc(Cl)nc2c1ncn2[C@H]1[C@H](O)[C@H](O)[C@]2(CO)C[C@H]12

Ki (Adenosine receptor A3 [1]): 912 nM
Ki (Adenosine receptor A1 [2]): 8730 nM
Ki (Adenosine receptor A2a [5]): 25400 nM
Compound: OC[C@@]12C[C@@H]1[C@@H](n1cnc3c(NCc4cccc(I)c4)nc(Cl)nc31)C[C@@H]2O

Displacement [11]: < 10%
Compound: CNc1ncnc2c1ncn2[C@H]1[C@H](O)[C@H](O)[C@]2(CO)C[C@H]12
